{"source": "ChEMBL document CHEMBL3593155", "about": "“Synthesis and evaluation of N-analogs of 1,2-diarylethane as Helicobacter pylori urease inhibitors” (Bioorg Med Chem, 2015)", "key": {"[1]": {"target": "T1, Urease subunit alpha/Urease subunit beta (Helicobacter pylori (strain ATCC 700392 / 26695) (Campylobacterpylori), UniProt P69996)", "T1 sequence (P69996 whole entry)": "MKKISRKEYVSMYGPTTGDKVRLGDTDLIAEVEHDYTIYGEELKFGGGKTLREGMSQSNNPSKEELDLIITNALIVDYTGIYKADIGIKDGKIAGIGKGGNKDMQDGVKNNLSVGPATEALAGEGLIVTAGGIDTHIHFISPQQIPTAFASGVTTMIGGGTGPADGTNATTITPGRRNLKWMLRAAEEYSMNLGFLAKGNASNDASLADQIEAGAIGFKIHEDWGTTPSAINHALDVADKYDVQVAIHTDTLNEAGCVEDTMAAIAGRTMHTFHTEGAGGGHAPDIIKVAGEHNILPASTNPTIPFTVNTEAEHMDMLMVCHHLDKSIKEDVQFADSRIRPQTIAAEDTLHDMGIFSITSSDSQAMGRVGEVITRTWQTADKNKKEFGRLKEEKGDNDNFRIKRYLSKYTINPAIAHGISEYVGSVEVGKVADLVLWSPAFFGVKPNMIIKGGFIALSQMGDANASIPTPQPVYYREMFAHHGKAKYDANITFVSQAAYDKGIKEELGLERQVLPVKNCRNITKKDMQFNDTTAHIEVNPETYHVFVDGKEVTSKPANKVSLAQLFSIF", "T1 sequence (P14916 whole entry, further chain)": "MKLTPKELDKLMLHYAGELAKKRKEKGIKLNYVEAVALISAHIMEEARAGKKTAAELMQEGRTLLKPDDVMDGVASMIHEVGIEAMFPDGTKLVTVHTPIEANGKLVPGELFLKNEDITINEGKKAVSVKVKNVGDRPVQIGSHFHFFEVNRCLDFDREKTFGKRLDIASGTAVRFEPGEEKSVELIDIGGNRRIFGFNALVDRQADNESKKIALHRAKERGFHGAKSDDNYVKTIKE", "test": "Inhibition of urease isolated from Helicobacter pylori ATCC 43504 assessed as ammonia production incubated for 1.5 hrs prior to testing by indophenol method", "method_in_brief": "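Washed cells were sonicated in water with protease inhibitors, and the supernatant was desalted on Sephadex G-25. This crude urease, mixed with an equal volume of glycerol, was pre-incubated with test compound for 1.5 h at room temperature.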"}, "[2]": {"target": "T1, Urease subunit alpha/Urease subunit beta", "test": "Inhibition of urease in Helicobacter pylori ATCC 43504 assessed as ammonia production incubated for 1.5 hrs prior to testing by indophenol method", "method_in_brief": "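Washed cells were sonicated 60 s in water with protease inhibitors. The supernatant was desalted on Sephadex G-25 and stored with equal-volume glycerol at 4 °C. Enzyme was preincubated with compound 1.5 h at room temperature.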"}, "[3]": {"target": "T2, Urease subunit alpha/Urease subunit beta (Helicobacter pylori (strain ATCC 700392 / 26695) (Campylobacterpylori)) (UniProt P69996+P14916)", "T2 sequence (P14916 whole entry, looked up)": "as the sequence (P14916 whole entry, further chain) above", "T2 sequence (P69996 whole entry, looked up)": "as the sequence (P69996 whole entry) above", "test": "Potency index, ratio of AHA IC50 to compound IC50 for urease in Helicobacter pylori ATCC 43504"}, "[4]": {"target": "T2, Urease subunit alpha/Urease subunit beta (Helicobacter pylori (strain ATCC 700392 / 26695) (Campylobacterpylori))", "test": "Potency index, ratio of AHA IC50 to compound IC50 for urease isolated from Helicobacter pylori ATCC 4350", "settings": "Helicobacter pylori ATCC 43504"}}}
{"smiles": "O=[N+]([O-])c1ccc(NCc2ccc(O)cc2)cc1", "values": [{"measurement": "IC50", "setting": "[1]", "result": 8.26, "unit": "µM"}, {"measurement": "IC50", "setting": "[2]", "result": 28.1, "unit": "µM"}]}
{"smiles": "COc1ccc(NCc2ccc(Cl)cc2)cc1", "values": [{"measurement": "IC50", "setting": "[1]", "result": "> 500", "unit": "µM"}]}
{"smiles": "O=[N+]([O-])c1ccccc1NCc1ccc(O)c(O)c1", "values": [{"measurement": "IC50", "setting": "[1]", "result": 45.1, "unit": "µM"}]}
{"smiles": "O=[N+]([O-])c1cccc(CNc2cccc([N+](=O)[O-])c2)c1", "values": [{"measurement": "IC50", "setting": "[1]", "result": 85, "unit": "µM"}]}
{"smiles": "Clc1ccc(NCc2ccc3c(c2)OCO3)cc1", "values": [{"measurement": "IC50", "setting": "[1]", "result": "> 500", "unit": "µM"}]}
{"smiles": "CC(=O)NO", "note": "[ACETOHYDROXAMIC ACID]", "values": [{"measurement": "IC50", "setting": "[1]", "result": 18.4, "unit": "µM"}, {"measurement": "IC50", "setting": "[2]", "result": 105, "unit": "µM"}]}
{"smiles": "COc1ccc(CNc2cccc([N+](=O)[O-])c2)cc1OC", "values": [{"measurement": "IC50", "setting": "[1]", "result": 50.4, "unit": "µM"}]}
{"smiles": "O=[N+]([O-])c1cccc(NCc2ccc(O)c(O)c2)c1", "values": [{"measurement": "IC50", "setting": "[1]", "result": 2.33, "unit": "µM"}, {"measurement": "IC50", "setting": "[2]", "result": 9.52, "unit": "µM"}]}
{"smiles": "CN(C)c1ccc(CNc2cccc([N+](=O)[O-])c2)cc1", "values": [{"measurement": "IC50", "setting": "[1]", "result": 16.8, "unit": "µM"}, {"measurement": "IC50", "setting": "[2]", "result": 72.4, "unit": "µM"}]}
{"smiles": "O=[N+]([O-])c1ccc(NCc2ccc(O)c(O)c2)cc1", "values": [{"measurement": "IC50", "setting": "[1]", "result": 0.62, "unit": "µM"}, {"measurement": "Ratio IC50", "setting": "[3]", "result": 54}, {"measurement": "Ratio IC50", "setting": "[4]", "result": 29}, {"measurement": "IC50", "setting": "[2]", "result": 1.92, "unit": "µM"}]}
{"smiles": "O=[N+]([O-])c1ccccc1CNc1ccc(Cl)cc1", "values": [{"measurement": "IC50", "setting": "[1]", "result": 239, "unit": "µM"}]}
{"smiles": "O=[N+]([O-])c1ccc(CNc2cccc([N+](=O)[O-])c2)cc1", "values": [{"measurement": "IC50", "setting": "[1]", "result": 64.9, "unit": "µM"}]}
{"smiles": "O=[N+]([O-])c1cccc(NCc2ccc(Cl)cc2)c1", "values": [{"measurement": "IC50", "setting": "[1]", "result": 57.5, "unit": "µM"}]}
{"smiles": "COc1ccc(NCc2ccc(N(C)C)cc2)cc1", "values": [{"measurement": "IC50", "setting": "[1]", "result": "> 500", "unit": "µM"}]}
{"smiles": "CN(C)c1ccc(CNc2ccc(Cl)cc2)cc1", "values": [{"measurement": "IC50", "setting": "[1]", "result": "> 500", "unit": "µM"}]}
{"smiles": "O=[N+]([O-])c1ccc(CNc2ccc([N+](=O)[O-])cc2)cc1", "values": [{"measurement": "IC50", "setting": "[1]", "result": 26.3, "unit": "µM"}, {"measurement": "IC50", "setting": "[2]", "result": 126, "unit": "µM"}]}
{"smiles": "O=[N+]([O-])c1cccc(CNc2cccc(Cl)c2)c1", "values": [{"measurement": "IC50", "setting": "[1]", "result": 410, "unit": "µM"}]}
{"smiles": "COc1ccc(NCc2cccc([N+](=O)[O-])c2)cc1", "values": [{"measurement": "IC50", "setting": "[1]", "result": 319, "unit": "µM"}]}
{"smiles": "COc1ccc(CNc2ccc(Cl)cc2)cc1OC", "values": [{"measurement": "IC50", "setting": "[1]", "result": "> 500", "unit": "µM"}]}
{"smiles": "O=[N+]([O-])c1ccc(NCc2ccc(Cl)cc2)cc1", "values": [{"measurement": "IC50", "setting": "[1]", "result": 19.5, "unit": "µM"}, {"measurement": "IC50", "setting": "[2]", "result": 83.8, "unit": "µM"}]}
{"smiles": "O=[N+]([O-])c1ccc(CNc2cccc(Cl)c2)cc1", "values": [{"measurement": "IC50", "setting": "[1]", "result": 236, "unit": "µM"}]}
